Measurements reported in ChEMBL document CHEMBL3286129, “Optimization of peptidomimetic boronates bearing a P3 bicyclic scaffold as proteasome inhibitors” (Eur J Med Chem, 2014).

Experiments:
[1] = system: NCI-H460; experiment: Growth inhibition of human NCI-H460 cells; assay type: functional
[2] = Growth inhibition of human HCC2998 cells; assay type: functional; settings: HCC 2998
[3] = system: HCT-116; experiment: Growth inhibition of human HCT116 cells; assay type: functional
[4] = system: KM12; experiment: Growth inhibition of human KM12 cells; assay type: functional
[5] = system: SW-620; experiment: Growth inhibition of human SW620 cells; assay type: functional
[6] = system: SF-268; experiment: Growth inhibition of human SF268 cells; assay type: functional
[7] = Growth inhibition of human SF295 cells; assay type: functional; settings: SF-295
[8] = system: SNB-75; experiment: Growth inhibition of human SNB75 cells; assay type: functional
[9] = system: Malme-3M; experiment: Growth inhibition of human MALME-3M cells; assay type: functional; settings: for CC50: read-out: LC50 (the source's name)
[10] = system: M14; experiment: Growth inhibition of human M14 cells; assay type: functional
[11] = system: MDA-MB-435; experiment: Growth inhibition of human MDA-MB-435 cells; assay type: functional; settings: for CC50: read-out: LC50 (the source's name)
[12] = system: SK-MEL-5; experiment: Growth inhibition of human SK-MEL-5 cells; assay type: functional
[13] = Growth inhibition of human UACC62 cells; assay type: functional; settings: UACC-62
[14] = Growth inhibition of human OVCAR4 cells; assay type: functional; settings: for GI50 / TGI: OVCAR-4; for CC50: OVCAR-4, read-out: LC50 (the source's name)
[15] = Growth inhibition of human NCI-ADR-RES cells; assay type: functional
[16] = system: SK-OV-3; experiment: Growth inhibition of human SKOV3 cells; assay type: functional
[17] = system: SN12C; experiment: Growth inhibition of human SN12C cells; assay type: functional; settings: for CC50: read-out: LC50 (the source's name)
[18] = Growth inhibition of human UO31 cells; assay type: functional; settings: UO-31
[19] = system: DU-145; experiment: Growth inhibition of human DU145 cells; assay type: functional; settings: for CC50: read-out: LC50 (the source's name)
[20] = Growth inhibition of human Hs 578T cells; assay type: functional; settings: for CC50: read-out: LC50 (the source's name)
[21] = system: T47D; experiment: Growth inhibition of human T47D cells; assay type: functional; settings: for CC50: read-out: LC50 (the source's name)
[22] = system: MDA-MB-468; experiment: Growth inhibition of human MDA-MB-468 cells; assay type: functional; settings: for CC50: read-out: LC50 (the source's name)
[23] = target: T1, Proteasome Macropain subunit MB1 (Homo sapiens) (UniProt P28074); experiment: Inhibition of chymotrypsin-like activity of 20S proteasome in human erythrocytes using Suc-Leu-Leu-Val-Tyr-AMC as substrate at 20 uM by fluorescence assay relative to control
T1 sequence (whole entry): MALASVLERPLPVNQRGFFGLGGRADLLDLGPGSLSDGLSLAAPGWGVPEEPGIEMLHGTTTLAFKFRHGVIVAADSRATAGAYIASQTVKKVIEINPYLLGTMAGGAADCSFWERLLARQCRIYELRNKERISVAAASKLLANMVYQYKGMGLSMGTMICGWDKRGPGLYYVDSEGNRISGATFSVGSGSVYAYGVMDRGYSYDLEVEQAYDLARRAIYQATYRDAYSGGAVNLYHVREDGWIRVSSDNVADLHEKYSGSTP
How it was run: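 Single inhibitor concentration, equivalent DMSO as negative control. AMC fluorescence read at ex 380/em 460 nm; percent inhibition of ChT-L activity.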

[24] = target: T2, Proteasome Macropain subunit MB1 (Homo sapiens, UniProt P28074); experiment: Inhibition of chymotrypsin-like activity of 20S proteasome in human erythrocytes using Suc-Leu-Leu-Val-Tyr-AMC as substrate by fluorescence assay; settings: read-out: Ki
T2 sequence (P28074 whole entry): T1 sequence (whole entry)

[25] = Cytotoxicity against human NSCLC cells assessed as cell growth at 10 uM relative to control; assay type: functional; settings: read-out: Activity
How it was run: (§1)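 Single-concentration screen against a panel of human cancer cell lines. Each value is the mean percent growth across the cell lines of that tumour subpanel.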

[26] = Cytotoxicity against human colon cancer cells assessed as cell growth at 10 uM relative to control; assay type: functional; settings: Cancer cell lines, read-out: Activity; how it was run: as §1
[27] = Cytotoxicity against human melanoma cells assessed as cell growth at 10 uM relative to control; assay type: functional; settings: read-out: Activity; how it was run: as §1
[28] = Cytotoxicity against human prostate cancer cells assessed as cell growth at 10 uM relative to control; assay type: functional; settings: Cancer cell lines, read-out: Activity; how it was run: as §1
[29] = system: CCRF-CEM; experiment: Growth inhibition of human CCRF-CEM cells; assay type: functional; settings: for CC50: read-out: LC50 (the source's name)
[30] = system: HL-60(TB); experiment: Growth inhibition of human HL-60(TB) cells; assay type: functional; settings: for CC50: read-out: LC50 (the source's name)
[31] = Growth inhibition of human MOLT4 cells; assay type: functional; settings: for GI50 / TGI: MOLT-4; for CC50: MOLT-4, read-out: LC50 (the source's name)
[32] = system: SR; experiment: Growth inhibition of human SR cells; assay type: functional; settings: for CC50: read-out: LC50 (the source's name)

Structure (SMILES): CC(C)C[C@H](NC(=O)Cn1ccc2ccc(Br)cc2c1=O)B(O)O
- GI50 [1]: 5.58 µM
- LC50 [1]: > 100 µM
- TGI [1]: 36.8 µM
- GI50 [2]: 2.46 µM
- LC50 [2]: 31.4 µM
- TGI [2]: 6.37 µM
- GI50 [3]: 0.6 µM
- LC50 [3]: 95.8 µM
- TGI [3]: 3.57 µM
- GI50 [4]: 3.55 µM
- LC50 [4]: > 100 µM
- TGI [4]: 17.3 µM
- GI50 [5]: 0.46 µM
- LC50 [5]: > 100 µM
- TGI [5]: 8.19 µM
- GI50 [6]: 3.76 µM
- LC50 [6]: > 100 µM
- TGI [6]: 31.9 µM
- GI50 [7]: 2.03 µM
- LC50 [7]: 86.4 µM
- TGI [7]: 15.9 µM
- GI50 [8]: 2.13 µM
- LC50 [8]: 63.3 µM
- TGI [8]: 9.09 µM
- GI50 [9]: 4.31 µM
- TGI [9]: > 100 µM
- CC50 [9]: > 100 µM
- GI50 [10]: 1.25 µM
- LC50 (concentration killing 50% of cells) [10]: > 100 µM
- TGI [10]: 6.73 µM
- GI50 [11]: 0.33 µM
- TGI [11]: 1.29 µM
- CC50 [11]: 5.88 µM
- GI50 [12]: 0.8 µM
- LC50 (concentration killing 50% of cells) [12]: 7.88 µM
- TGI [12]: 2.65 µM
- GI50 [13]: 1.86 µM
- LC50 (concentration killing 50% of cells) [13]: 97 µM
- TGI [13]: 10.4 µM
- GI50 [14]: 4.94 µM
- TGI [14]: > 100 µM
- CC50 [14]: > 100 µM
- GI50 [15]: 21.5 µM
- LC50 [15]: > 100 µM
- TGI [15]: > 100 µM
- GI50 [16]: 8.73 µM
- LC50 [16]: > 100 µM
- TGI [16]: > 100 µM
- GI50 [17]: 3.52 µM
- TGI [17]: 55.2 µM
- CC50 [17]: > 100 µM
- GI50 [18]: 1.61 µM
- LC50 [18]: 61.6 µM
- TGI [18]: 11.1 µM
- GI50 [19]: 6.05 µM
- TGI [19]: > 100 µM
- CC50 [19]: > 100 µM
- GI50 [20]: 2.94 µM
- TGI [20]: 75.1 µM
- CC50 [20]: > 100 µM
- GI50 [21]: 0.78 µM
- TGI [21]: 12.4 µM
- CC50 [21]: > 100 µM
- GI50 [22]: 0.3 µM
- TGI [22]: 1.1 µM
- CC50 [22]: > 100 µM
- inhibition [23]: > 40%
- Ki [24]: 0.053 µM
- growth at 10 µM [25]: 22%
- growth at 10 µM [26]: 3.27%
- growth at 10 µM [27]: -17.1%
- growth at 10 µM [28]: 42.9%
- GI50 [29]: 0.44 µM
- TGI [29]: > 100 µM
- CC50 [29]: > 100 µM
- GI50 [30]: 0.38 µM
- TGI [30]: 5.34 µM
- CC50 [30]: > 100 µM
- GI50 [31]: 0.3 µM
- TGI [31]: 1.57 µM
- CC50 [31]: > 100 µM
- GI50 [32]: 0.27 µM
- TGI [32]: 12.2 µM
- CC50 [32]: > 100 µM

Structure (SMILES): CC(C)C[C@H](NC(=O)CCn1ccc2ccc(Br)cc2c1=O)B(O)O
- GI50 [1]: 3.18 µM
- LC50 [1]: > 100 µM
- TGI [1]: > 100 µM
- GI50 [2]: 1.14 µM
- LC50 [2]: 8.42 µM
- TGI [2]: 3.09 µM
- GI50 [3]: 0.34 µM
- LC50 [3]: > 100 µM
- TGI [3]: 2.55 µM
- GI50 [4]: 1.33 µM
- LC50 [4]: > 100 µM
- TGI [4]: 4.38 µM
- GI50 [5]: 0.38 µM
- LC50 [5]: > 100 µM
- TGI [5]: > 100 µM
- GI50 [6]: 0.7 µM
- LC50 [6]: > 100 µM
- TGI [6]: 3.85 µM
- GI50 [7]: 0.58 µM
- LC50 [7]: 75.5 µM
- TGI [7]: 4.51 µM
- GI50 [8]: 0.46 µM
- LC50 [8]: > 100 µM
- TGI [8]: 3.82 µM
- GI50 [9]: 0.68 µM
- TGI [9]: 7.95 µM
- CC50 [9]: > 100 µM
- GI50 [10]: 0.36 µM
- LC50 (concentration killing 50% of cells) [10]: > 100 µM
- TGI [10]: 3.88 µM
- GI50 [11]: 0.18 µM
- TGI [11]: 0.37 µM
- CC50 [11]: 0.78 µM
- GI50 [12]: 0.37 µM
- LC50 (concentration killing 50% of cells) [12]: 82.5 µM
- TGI [12]: 3.11 µM
- GI50 [13]: 0.46 µM
- LC50 (concentration killing 50% of cells) [13]: 28.5 µM
- TGI [13]: 2.44 µM
- GI50 [14]: 2.06 µM
- TGI [14]: > 100 µM
- CC50 [14]: > 100 µM
- GI50 [15]: 17.4 µM
- LC50 [15]: > 100 µM
- TGI [15]: > 100 µM
- GI50 [16]: 2.36 µM
- LC50 [16]: > 100 µM
- TGI [16]: 71.5 µM
- GI50 [17]: 1.5 µM
- TGI [17]: 11.5 µM
- CC50 [17]: > 100 µM
- GI50 [18]: 0.98 µM
- LC50 [18]: > 100 µM
- TGI [18]: 15.4 µM
- GI50 [19]: 0.71 µM
- TGI [19]: > 100 µM
- CC50 [19]: > 100 µM
- GI50 [20]: 0.43 µM
- TGI [20]: 6.2 µM
- CC50 [20]: > 100 µM
- GI50 [21]: 0.78 µM
- TGI [21]: 6.09 µM
- CC50 [21]: > 100 µM
- GI50 [22]: 0.26 µM
- TGI [22]: 0.74 µM
- CC50 [22]: > 100 µM
- inhibition [23]: > 40%
- Ki [24]: 0.06 µM
- growth at 10 µM [25]: 8.79%
- growth at 10 µM [26]: 4.45%
- growth at 10 µM [27]: -19.2%
- growth at 10 µM [28]: 34.5%
- GI50 [29]: 0.43 µM
- TGI [29]: > 100 µM
- CC50 [29]: > 100 µM
- CC50 [30]: > 100 µM
- GI50 [31]: 0.31 µM
- TGI [31]: > 100 µM
- CC50 [31]: > 100 µM
- GI50 [32]: 0.26 µM
- TGI [32]: 11.6 µM
- CC50 [32]: > 100 µM
